Test results as given in ChEMBL document CHEMBL5154854, “Identification of a Vitamin-D Receptor Antagonist, MeTC7, which Inhibits the Growth of Xenograft and Transgenic Tumors In Vivo” (J Med Chem, 2022).

Target: T1, Vitamin D3 receptor (Homo sapiens) (UniProt P11473)
T1 sequence (whole entry): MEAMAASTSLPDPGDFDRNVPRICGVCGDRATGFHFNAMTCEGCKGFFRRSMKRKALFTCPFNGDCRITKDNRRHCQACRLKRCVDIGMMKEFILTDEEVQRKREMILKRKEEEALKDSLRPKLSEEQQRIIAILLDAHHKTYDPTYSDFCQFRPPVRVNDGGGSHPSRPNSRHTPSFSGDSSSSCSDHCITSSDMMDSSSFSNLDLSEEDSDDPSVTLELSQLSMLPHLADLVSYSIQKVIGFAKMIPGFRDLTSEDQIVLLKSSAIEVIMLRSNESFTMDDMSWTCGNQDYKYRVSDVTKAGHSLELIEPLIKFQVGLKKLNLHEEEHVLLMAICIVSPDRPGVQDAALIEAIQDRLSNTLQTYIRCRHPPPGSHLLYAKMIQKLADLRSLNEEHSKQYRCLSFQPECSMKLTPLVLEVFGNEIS
Test: Antagonist activity at VDR LBD (unknown origin) using Alexa Fluor 647-labeled SRC2-3 as substrate incubated for 2 hrs in presence of calcitriol by fluorescence polarization assay
Outline: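 VDR-LBD (0.1 μM) with Alexa Fluor 647-labelled SRC2-3 (17.5 nM) and 10 nM 1,25(OH)2D3 in 25 mM PIPES, 50 mM NaCl, 0.01% NP-40, pH 6.75. Compounds were serially diluted 1:2 from 10 mM DMSO stocks and incubated 2 h. Polarization was read at 635/685 nm. Three independent experiments in quadruplicate; IC50 by variable-slope nonlinear regression.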

## CC(C)CCC[C@@H](C)[C@H]1CC[C@H]2C3=CC=C4C[C@@H](O)CC[C@]4(C)[C@H]3CC[C@]12C
  Activity: > 100 µM
